One data set concerns Rattus norvegicus. In words: Total drug excretion in F344 rat at 1 mg/kg, iv administered as single dose after 0 to 168 hrs by scintillation counting method. Further details: dose 1 mg/kg, route intravenous. Format: ADME, organism-based. Conditions: in vivo. The method in brief: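 Fasted F344 rats (n = 4) received [14C]-labelled drug at 1 mg/kg (41.9 µCi/kg), iv via tail vein or oral. They were housed in metabolic cages. Urine and feces were collected to 168 h, and expired CO2 was trapped in 2-aminoethanol/2-methoxyethanol to 48 h. Radioactivity was counted by liquid scintillation, feces after homogenization. Results are % of dose.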

A short description of data set [1]: Drug distribution in F344 rat cecum at 1 mg/kg, po administered as single dose after 2 hrs by scintillation counting method. Format: ADME, organism-based, Caecum. Further details: dose 1 mg/kg, route oral. Conditions: in vivo. The method in brief: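 [14C]-labelled drug (1 mg/kg, 42.4 µCi/kg) was given orally to fasted F344 rats (148–168 g, n = 3). Contents of stomach, duodenum+jejunum, ileum and cecum were washed out with water at 0.5–8 h, homogenized, solubilized and counted by liquid scintillation. Results are % of dose, mean ± S.D.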

Data set [2] relates to Cynomolgus monkey. In words: Total drug excretion in cynomolgus monkey at 3 mg/kg, iv administered as single dose after 0 to 336 hrs by scintillation counting method. Conditions: in vivo. Further details: dose 3 mg/kg, route intravenous. Format: ADME, organism-based, Macaca fascicularis. The method in brief: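 Fasted male cynomolgus monkeys (n = 4) were dosed with 14C-labelled drug at 3 mg/kg, iv via saphenous vein (191 µCi/kg) or orally by stomach catheter (156.5 µCi/kg). Urine, feces and cage-wash water were collected to 336 h. Radioactivity was measured by liquid scintillation counting, with feces homogenized in water, and expressed as % of dose.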

Data set [3] in a line: Ratio of drug level in blood to plasma in F344 rat after 5 mins. Format: ADME.
The nature of data set [4]: Drug metabolism in rat kidney […] S9 fractions at 0.42 uCi/ml assessed as metabolite formation in presence of NADPH after 1 hr at 37 degC by LC-MS/MS method. Format: ADME, subcellular. Conditions: s9, 1 h.
Data set [5] relates to Cynomolgus monkey. The experiment in a line: Drug excretion in cynomolgus monkey assessed as drug level found during cage washing at 3 mg/kg, po administered as single dose after 0 to 336 hrs by scintillation counting method. Format: ADME, organism-based, Macaca fascicularis. On the set-up: dose 3 mg/kg, route oral. Conditions: in vivo. The method in brief: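 Fasted cynomolgus monkeys (n = 4) received [14C]-labelled drug at 3 mg/kg, iv via saphenous vein (191 µCi/kg) or orally by stomach catheter (156.5 µCi/kg). Urine, feces and water cage-wash were collected to 336 h. Samples were counted by liquid scintillation; feces were homogenized in 4-fold water. Results are % of dose, mean ± S.D.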

Data set [6] can be described thus: Drug excretion in F344 rat feces at 1 mg/kg, po administered as single dose after 0 to 48 hrs by scintillation counting method. Type of data set: ADME, organism-based. The note with it: in vivo. On the set-up: dose 1 mg/kg, route oral. The method in brief:
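Fasted F344 rats (152–156 g iv via tail vein; 154–159 g oral; n = 4) received [14C]-labelled drug at 1 mg/kg (41.9 µCi/kg). Animals were kept in metabolic cages; urine and feces were collected to 168 h, and expired CO2 was trapped in 2-aminoethanol/2-methoxyethanol (1:1) to 48 h. Samples were counted by liquid scintillation (feces homogenized). Results are % of dose, mean ± S.D.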

A short description of data set [7]: Drug metabolism in human intestinal S9 fractions at 0.42 uCi/ml assessed as metabolite formation in presence of NADPH after 1 hr at 37 degC by LC-MS/MS method. Type of data set: ADME, Intestine. Conditions: s9, 1 h.
Data set [8] in a line: AUClast in F344 rat at 0.3 mg/kg, iv administered as single dose by LC-MS/MS method. Conditions: plasma. Further details: time 0 - last, dose 0.3 mg/kg, route intravenous. Format: ADME, organism-based. In short, it runs like this: (§1)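 Fasted male F344 rats (146–185 g) or male cynomolgus monkeys (3.48–4.29 kg), n = 4 per dose, given single iv or oral dose of 0.3, 1.0, 3.0 or 10.0 mg/kg; monkeys dosed with 2-week washouts. Blood sampled to 48 h; plasma stored frozen. LC-MS/MS with deuterated internal standard. Noncompartmental analysis: AUClast by trapezoidal rule; AUC0–inf = AUClast + Ctz/terminal rate constant; mean ± S.D.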

The next data set addresses T1, Alpha amylase (Homo sapiens, UniProt P0DUB6).
T1 sequence (P0DUB6 whole entry): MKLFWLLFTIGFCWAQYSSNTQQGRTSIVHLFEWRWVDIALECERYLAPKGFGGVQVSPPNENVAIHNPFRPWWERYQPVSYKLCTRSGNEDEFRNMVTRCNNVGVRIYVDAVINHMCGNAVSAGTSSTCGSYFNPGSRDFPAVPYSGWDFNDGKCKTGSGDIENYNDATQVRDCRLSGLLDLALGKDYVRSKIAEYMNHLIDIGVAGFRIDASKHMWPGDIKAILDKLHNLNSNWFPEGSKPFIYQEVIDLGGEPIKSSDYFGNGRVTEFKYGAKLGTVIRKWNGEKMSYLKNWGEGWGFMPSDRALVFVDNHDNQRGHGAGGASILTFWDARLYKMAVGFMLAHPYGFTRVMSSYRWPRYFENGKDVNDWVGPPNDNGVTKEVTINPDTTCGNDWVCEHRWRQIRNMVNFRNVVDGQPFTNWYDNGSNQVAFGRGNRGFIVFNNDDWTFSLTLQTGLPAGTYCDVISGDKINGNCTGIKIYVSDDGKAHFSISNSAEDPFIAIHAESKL
In words: Inhibition of pancreatic alpha amylase (unknown origin).

Data set [9] in a line: Cmax in F344 rat at 0.3 mg/kg, po administered as single dose by LC-MS/MS method. Format: ADME, organism-based. Conditions: in vivo. On the set-up: dose 0.3 mg/kg, route oral. In short, it runs like this: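 Fasted male F344 rats (146–185 g) and cynomolgus monkeys (3.48–4.29 kg), n = 4 each, received a single oral dose; monkeys had 2-week washouts. Plasma sampled up to 48 h, stored at […], assayed by LC-MS/MS with a deuterated internal standard. Cmax taken from observed data by noncompartmental analysis; mean ± S.D. (n = 3 or 4).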

A short description of data set [10]: Cmax in F344 rat at 3 mg/kg, po administered as single dose by LC-MS/MS method. Type of data set: ADME, organism-based. Further details: dose 3 mg/kg, route oral. The note with it: in vivo.
Data set [11] can be described thus: Half life in cynomolgus monkey at 1 mg/kg, po administered as single dose by LC-MS/MS method. Type of data set: ADME, organism-based, Macaca fascicularis. Further details: dose 1 mg/kg, route oral. Conditions: in vivo. In short, it runs like this:
(§2)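 Male F344 rats (146–185 g) and male cynomolgus monkeys (3.48–4.29 kg), n = 4 each, fasted overnight, received single iv or oral doses of 0.3, 1.0, 3.0 or 10.0 mg/kg. Monkeys had 2-week washouts between doses. Plasma was sampled to 48 h and assayed by LC-MS/MS with deuterated internal standard. Noncompartmental analysis: tmax observed; t1/2 by regression on ≥3 terminal log points; Vss = dose·AUMC/(AUC0–inf)²; Foral = oral/iv AUC0–inf at the same dose.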

Data set [12] in a line: Half life in cynomolgus monkey at 3 mg/kg, iv administered as single dose by LC-MS/MS method. Format: ADME, organism-based, Macaca fascicularis. On the set-up: dose 3 mg/kg, route intravenous. Conditions: in vivo. In short, it runs like this: as §2
A short description of data set [13]: AUC (0 to infinity) in F344 rat at 1 mg/kg, po administered as single dose by LC-MS/MS method. On the set-up: dose 1 mg/kg, route oral, time infinity. Format: ADME, organism-based. The note with it: plasma. In short, it runs like this:
as §1

The nature of data set [14]: Tmax in F344 rat at 3 mg/kg, po administered as single dose by LC-MS/MS method. The note with it: in vivo. On the set-up: dose 3 mg/kg, route oral. Type of data set: ADME, organism-based. The method in brief: as §2
Data set [15] in a line: Tmax in F344 rat at 1 mg/kg, po administered as single dose by LC-MS/MS method. The note with it: in vivo. Further details: dose 1 mg/kg, route oral. Type of data set: ADME, organism-based. The method in brief: as §2

One may read the AUC(0-t) as exposure summed from dosing to a finite time, without extrapolation to infinity. One may read the IC50 as the concentration that inhibits the measured activity by half. A word on the Cmax: it is the highest concentration seen after dosing. The half-life is the time needed for the level to fall by half in the phase considered. What is called AUC(0-inf) is total exposure, with the tail of the curve extrapolated. The Tmax is the time from dosing to the highest level.

Take `C[C@H]1O[C@@H](O[C@H]2[C@H](O)[C@@H](O)[C@@H](O[14C@H]3[14C@H](O)[14CH2]N[14C@@H]3[14CH2]O)O[C@@H]2CO)[C@H](O)[C@@H](O)[C@@H]1O`: the Drug excretion in the data set with Rattus norvegicus worked out at 95.85%; with Cynomolgus monkey [2], 96.29%; with Cynomolgus monkey [5], 1.35%; in data set [6] it was 77.59%. In addition, in [1], the Drug uptake was found to be 49.9%. In addition, the blood plasma ratio at 5 min in data set [3] was determined as 0.575. Further, the Drug metabolism result in data set [4] and in data set [7] was “metabolite_not_detected” throughout.

Regarding `C[C@H]1O[C@@H](O[C@H]2[C@H](O)[C@@H](O)[C@@H](O[C@H]3[C@H](O)CN[C@@H]3CO)O[C@@H]2CO)[C@H](O)[C@@H](O)[C@@H]1O`, the AUC(0-t) in [8] came to 1860 ng·h/mL. The molecule further came in with an IC50 on Alpha amylase of 450 nM. In addition, the values for the Cmax in [9] and in data set [10] were 16.2 ng/mL and 113 ng/mL, respectively. Also, the half-life is 77.4 min in data set [11] and 1510 min in data set [12]. Moreover, the AUC(0-inf) in data set [13] is 115 ng·h/mL. The Tmax in [14] amounted to 22.5 min; in data set [15] it was 25 min.

For the origin of these results see ChEMBL document CHEMBL3526127, “Absorption, elimination, and metabolism of CS-1036, a novel α-amylase inhibitor in rats and monkeys, and the relationship between gastrointestinal distribution and suppression of glucose absorption” (Drug Metab Dispos, 2013).
